Measured values reported in ChEMBL document CHEMBL1921800, “Molecular modeling: a search for a calpain inhibitor as a new treatment for cataractogenesis” (J Med Chem, 2011).
pIC50: −log10 of the molar value. Residues, ends and D or L forms follow the SMILES beside them. *: point of attachment. Tos = Cc1ccc(S(=O)(=O)*)cc1; Ms = CS(=O)(=O)*

Assays:
[1] = target: T1, Calpain-2 catalytic subunit (Homo sapiens, UniProt P17655); assay: Inhibition of CAPN2 using BODIPY-labeled casein substrate by fluorometric analysis
T1 sequence (P17655 whole entry): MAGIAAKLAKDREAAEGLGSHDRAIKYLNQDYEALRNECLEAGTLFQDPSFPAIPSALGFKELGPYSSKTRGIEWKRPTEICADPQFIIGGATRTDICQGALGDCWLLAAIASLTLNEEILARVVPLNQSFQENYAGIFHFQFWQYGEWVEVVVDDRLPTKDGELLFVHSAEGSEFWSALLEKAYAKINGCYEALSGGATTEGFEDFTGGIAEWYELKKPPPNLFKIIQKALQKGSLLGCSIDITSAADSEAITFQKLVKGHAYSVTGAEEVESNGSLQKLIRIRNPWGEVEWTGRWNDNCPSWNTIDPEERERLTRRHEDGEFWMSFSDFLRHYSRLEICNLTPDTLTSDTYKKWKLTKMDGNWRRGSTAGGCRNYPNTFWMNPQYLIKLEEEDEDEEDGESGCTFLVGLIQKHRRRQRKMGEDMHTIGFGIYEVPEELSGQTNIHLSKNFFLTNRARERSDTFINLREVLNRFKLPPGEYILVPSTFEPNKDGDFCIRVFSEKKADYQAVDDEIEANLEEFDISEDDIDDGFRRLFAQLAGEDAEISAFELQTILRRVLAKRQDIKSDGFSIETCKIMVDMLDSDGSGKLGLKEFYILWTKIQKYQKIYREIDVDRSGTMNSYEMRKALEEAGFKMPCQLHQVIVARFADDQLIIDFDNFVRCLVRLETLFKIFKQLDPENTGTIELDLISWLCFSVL
In short: (§1)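 Quenched fluorogenic substrate: casein labelled with BODIPY (4,4-difluoro-5,7-dimethyl-4-bora-3a,4a-diaza-s-indacene-3-propionic acid). Proteolysis relieves the quenching, and the resulting rise in fluorescence is the read-out. IC50 was determined with an established protocol at the Lincoln University laboratory.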

[2] = target: T2, Calpain-1 catalytic subunit (Rattus norvegicus, UniProt P97571); assay: Inhibition of rat CAPN1 using BODIPY-labeled casein substrate by fluorometric analysis
T2 sequence (P97571 whole entry): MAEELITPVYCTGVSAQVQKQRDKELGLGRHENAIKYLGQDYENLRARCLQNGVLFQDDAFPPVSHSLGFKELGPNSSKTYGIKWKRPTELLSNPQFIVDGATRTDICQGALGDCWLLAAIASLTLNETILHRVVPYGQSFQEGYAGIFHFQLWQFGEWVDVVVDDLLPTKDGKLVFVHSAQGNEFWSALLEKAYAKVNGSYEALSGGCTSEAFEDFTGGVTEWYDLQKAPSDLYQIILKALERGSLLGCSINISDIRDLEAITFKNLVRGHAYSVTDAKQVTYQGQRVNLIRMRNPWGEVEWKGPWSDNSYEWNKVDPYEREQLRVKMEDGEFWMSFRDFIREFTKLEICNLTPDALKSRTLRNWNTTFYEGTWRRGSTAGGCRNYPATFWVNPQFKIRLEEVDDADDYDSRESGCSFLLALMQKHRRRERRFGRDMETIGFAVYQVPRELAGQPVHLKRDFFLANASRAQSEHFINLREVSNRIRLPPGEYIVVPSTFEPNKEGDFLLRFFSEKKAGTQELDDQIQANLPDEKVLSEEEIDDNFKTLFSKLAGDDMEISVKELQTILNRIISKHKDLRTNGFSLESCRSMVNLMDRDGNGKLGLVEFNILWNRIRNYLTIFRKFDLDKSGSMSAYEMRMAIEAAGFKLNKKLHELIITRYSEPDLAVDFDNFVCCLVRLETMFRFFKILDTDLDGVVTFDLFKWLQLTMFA

[3] = Inhibition of ovine CAPN1 using BODIPY-labeled casein substrate by fluorometric analysis; set-up: species or system Ovis aries; in short: as §1
[4] = Inhibition of ovine CAPN2 using BODIPY-labeled casein substrate by fluorometric analysis; set-up: species or system Ovis aries; in short: as §1

CC(C)C[C@@H]1NC(=O)[C@@H](NC(=O)OCc2ccccc2)Cc2ccc(cc2)OCCC[C@@H](C=O)NC1=O
pIC50 [1]: 6.07

CC(C)C[C@@H]1NC(=O)[C@@H](NC(=O)OCc2ccccc2)Cc2ccc(cc2)OCCC[C@@H](CO)NC1=O
pIC50 [1]: 4.51

CC(C)[C@@H]1NC(=O)[C@@H](NC(=O)OCc2ccccc2)Cc2ccc(cc2)OCCCC[C@@H](C=O)NC1=O
pIC50 [1]: 7.07

CC(C)C[C@@H]1NC(=O)[C@@H](NC(=O)OCc2ccccc2)Cc2ccc(cc2)OCCCCSC[C@@H](C=O)NC1=O
pIC50 [1]: 6.00

CC(C)C[C@@H]1NC(=O)[C@@H](NC(=O)OCc2ccccc2)Cc2ccc(cc2)OCCCCSC[C@@H](CO)NC1=O
pIC50 [1]: 4.55

CC(C)C[C@@H](C=O)NC(=O)[C@@H](NS(=O)(=O)c1ccc2ccccc2c1)C(C)C
pIC50 [2]: 8.00

CC(C)[C@H](NS(=O)(=O)c1ccc2ccccc2c1)C(=O)N[C@H](C=O)Cc1ccccc1
pIC50 [2]: 7.85

CC(C)[C@H](NS(=O)(=O)c1ccc(F)cc1)C(=O)N[C@H](C=O)Cc1ccccc1
pIC50 [2]: 7.57

CC(C)[C@H](NS(=O)(=O)c1ccc(F)cc1)C(=O)N[C@H](C=O)Cc1c[nH]c2ccccc12
pIC50 [2]: 7.64

CC(C)[C@H](NS(=O)(=O)c1ccc(F)cc1)C(=O)N[C@@H](C)C=O
pIC50 [2]: 6.20

CC(C)C[C@@H](C=O)NC(=O)[C@@H](NS(=O)(=O)c1ccc(Cl)cc1)C(C)C
pIC50 [2]: 7.51

CC(C)[C@H](NS(=O)(=O)c1ccc(Cl)cc1)C(=O)N[C@H](C=O)Cc1ccccc1
pIC50 [2]: 7.85

CC(C)[C@H](NS(=O)(=O)c1ccc(Cl)cc1)C(=O)N[C@H](C=O)Cc1c[nH]c2ccccc12
pIC50 [2]: 7.89

CCC[C@H](NS(=O)(=O)c1ccc(F)cc1)C(=O)N[C@H](C=O)CC(C)C
pIC50 [2]: 6.89

CCCC[C@H](NS(=O)(=O)c1ccc(F)cc1)C(=O)N[C@H](C=O)CC(C)C
pIC50 [2]: 6.59

CC(C)C[C@@H](C=O)NC(=O)[C@H](C(C)C)N(C)S(=O)(=O)c1ccc(F)cc1
pIC50 [2]: 4.68

CC(C)C[C@@H](C=O)NC(=O)[C@@H](NS(=O)(=O)c1ccc(F)cc1)C(C)C
pIC50 [3]: 6.89 | pIC50 [4]: 7.10

CC(C)C[C@@H](C=O)NC(=O)[C@@H](NC(=O)c1ccc[nH]1)C(C)C
pIC50 [3]: 6.19 | pIC50 [4]: 6.50

CC(C)C[C@@H](C=O)NC(=O)[C@@H](NC(=O)c1ccco1)C(C)C
pIC50 [3]: 6.10 | pIC50 [4]: 6.87

CC(C)C[C@@H](C=O)NC(=O)[C@@H](NC(=O)c1cccs1)C(C)C
pIC50 [3]: 6.17 | pIC50 [4]: 7.00

CC(C)C[C@@H](C=O)NC(=O)[C@@H](NC(=O)c1ccc(C=O)o1)C(C)C
pIC50 [3]: 6.02 | pIC50 [4]: 7.00

CC(C)C[C@@H](C=O)NC(=O)[C@@H](NC(=O)c1ccc(C=O)s1)C(C)C
pIC50 [3]: 6.36 | pIC50 [4]: 7.07

Cc1ccc(C(=O)N[C@H](C(=O)N[C@H](C=O)CC(C)C)C(C)C)[nH]1
pIC50 [3]: 6.47 | pIC50 [4]: 6.96

COC(=O)c1ccc(C(=O)N[C@H](C(=O)N[C@H](C=O)CC(C)C)C(C)C)[nH]1
pIC50 [3]: 6.54 | pIC50 [4]: 6.85

CC(C)C[C@@H](C=O)NC(=O)[C@@H](NC(=O)c1cc(C=O)c[nH]1)C(C)C
pIC50 [3]: 6.28 | pIC50 [4]: 7.00

CC(C)C[C@@H](C=O)NC(=O)[C@@H](NC(=O)c1ccc(C=O)[nH]1)C(C)C
pIC50 [3]: 6.54 | pIC50 [4]: 7.60

CC(C)C[C@@H](C=O)NC(=O)[C@@H](NC(=O)c1ccc(C=O)n1C)C(C)C
pIC50 [3]: 6.82 | pIC50 [4]: 6.82

CC(C)C[C@@H](C=O)NC(=O)[C@@H](NS(C)(=O)=O)C(C)C (Ms-Val-Leu-aldehyde)
pIC50 [2]: 6.08

Cc1ccc(S(=O)(=O)N[C@H](C(=O)N[C@H](C=O)CC(C)C)C(C)C)cc1 (Tos-Val-Leu-aldehyde)
pIC50 [2]: 7.55

Cc1ccc(S(=O)(=O)N[C@H](C(=O)N[C@H](C=O)Cc2ccccc2)C(C)C)cc1 (Tos-Val-Phe-aldehyde)
pIC50 [2]: 7.74
